Experimental data taken from ChEMBL document CHEMBL4627381, “Licochalcone A Selectively Resensitizes ABCG2-Overexpressing Multidrug-Resistant Cancer Cells to Chemotherapeutic Drugs” (J Nat Prod, 2020).
The source made the active and inactive calls. The rule behind the calls is not given here.

Assays:
S1-M1-80 [1] = experiment: Induction of apoptosis in human S1-M1-80 cells harboring ABCG2 (unknown origin) assessed as necrotic cells at 10 uM incubated for 48 hrs by annexin V/propidium iodide staining based flow cytometry (reference value: 0.3%); assay type: functional
S1-M1-80 [2] = experiment: Induction of apoptosis in human S1-M1-80 cells harboring ABCG2 (unknown origin) assessed as early apoptotic cells at 10 uM incubated for 48 hrs by annexin V/propidium iodide staining based flow cytometry (reference value: 2.8%); assay type: functional
[3] = target: T1, Broad substrate specificity ATP-binding cassette transporter ABCG2 (Homo sapiens, UniProt Q9UNQ0); experiment: Inhibition of ABCG2 (unknown origin)-mediated pheophorbide A efflux in H460-MX20 cells incubated for 1 hr by FACScan flow cytometry; assay type: cell-based
T1 sequence (Q9UNQ0 whole entry): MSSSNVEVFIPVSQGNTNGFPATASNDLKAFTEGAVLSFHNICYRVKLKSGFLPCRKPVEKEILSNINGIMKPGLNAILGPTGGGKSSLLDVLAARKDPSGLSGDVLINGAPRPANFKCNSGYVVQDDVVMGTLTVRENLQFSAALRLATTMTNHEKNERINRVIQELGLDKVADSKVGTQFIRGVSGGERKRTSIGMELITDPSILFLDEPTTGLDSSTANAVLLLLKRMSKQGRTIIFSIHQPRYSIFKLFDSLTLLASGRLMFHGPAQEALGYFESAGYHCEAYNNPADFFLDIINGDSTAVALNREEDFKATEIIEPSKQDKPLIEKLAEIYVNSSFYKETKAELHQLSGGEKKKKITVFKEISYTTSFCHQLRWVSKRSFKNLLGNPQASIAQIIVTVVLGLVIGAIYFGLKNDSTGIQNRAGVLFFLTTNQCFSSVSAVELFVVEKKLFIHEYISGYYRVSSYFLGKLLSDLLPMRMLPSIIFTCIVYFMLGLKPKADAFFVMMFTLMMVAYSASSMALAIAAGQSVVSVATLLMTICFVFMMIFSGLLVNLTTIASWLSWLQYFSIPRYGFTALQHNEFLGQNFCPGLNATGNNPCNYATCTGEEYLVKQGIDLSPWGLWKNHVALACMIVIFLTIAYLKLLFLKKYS
Procedure, shortened: (§1)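 Cells held drug-free 7 days. 3 × 10^5 cells were suspended in IMDM with 5% FCS and loaded with pheophorbide A (ex 395/em 670 nm) for 1 h, with or without LCA (20 μM for single-concentration accumulation) or Ko143 3 μM as reference. Read immediately by flow cytometry. Efflux inhibition was run over a concentration range; mean ± SD of three experiments.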

[4] = target: T1, Broad substrate specificity ATP-binding cassette transporter ABCG2; experiment: Inhibition of ABCG2 (unknown origin)-mediated pheophorbide A efflux in human S1 cells incubated for 1 hr by FACScan flow cytometry; assay type: cell-based; settings: s1, 1 h; procedure, shortened: as §1
NCI-H460 [5] = experiment: Induction of pheophorbide A accumulation in human H460 cells at 20 uM incubated for 1 hr by FACScan flow cytometry; assay type: functional, cell-based; procedure, shortened: as §1
[6] = target: T1, Broad substrate specificity ATP-binding cassette transporter ABCG2; experiment: Modulation of human ABCG2 expressed in HEK293/R482 cells assessed as increase in intracellular pheophorbide A accumulation at 20 uM incubated for 1 hr by FACScan flow cytometry; assay type: cell-based; procedure, shortened: as §1
[7] = target: T1, Broad substrate specificity ATP-binding cassette transporter ABCG2; experiment: Reversal of ABCG2 (unknown origin)-mediated multidrug resistance in human H460-MX20 cells assessed as fold change in topotecan IC50 at 2 uM after 72 hrs by MTT assay relative to topotecan IC50; assay type: cell-based
Procedure, shortened: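 Cells held drug-free 7 days, seeded at 5000 per well for 24 h, then exposed 72 h to mitoxantrone or topotecan dilutions with DMSO (≤0.5%), LCA 0.5–3.0 μM, or Ko143 1.0 μM. Viability was read by MTT. IC50 came from fitted dose-response curves of three independent experiments. Fold-reversal = IC50 without modulator divided by IC50 with modulator.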

NCI-H460 [8] = experiment: Effect on topotecan-induced cytotoxicity against human H460 cells assessed as fold change in topotecan IC50 at 1 uM after 72 hrs by MTT assay relative to topotecan IC50; assay type: functional
Procedure, shortened: (§2)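 Parental S1 colon and H460 lung cancer cells were exposed for 72 h to a mitoxantrone or topotecan concentration series, with or without modulator at 0.5–3.0 μM, and read by MTT. Fold-reversal is IC50 without modulator divided by IC50 with modulator, taken from dose-response curves of three independent experiments.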

NCI-H460 [9] = experiment: Effect on topotecan-induced cytotoxicity against human H460 cells assessed as fold change in topotecan IC50 at 0.5 uM after 72 hrs by MTT assay relative to topotecan IC50; assay type: functional; procedure, shortened: as §2
NCI-H460 [10] = experiment: Effect on mitoxantrone-induced cytotoxicity against human H460 cells assessed as fold change in mitoxantrone IC50 at 1 uM after 72 hrs by MTT assay relative to mitoxantrone IC50; assay type: functional; procedure, shortened: as §2
S1 [11] = experiment: Effect on topotecan-induced cytotoxicity against human S1 cells assessed as fold change in topotecan IC50 at 1 uM after 72 hrs by MTT assay relative to topotecan IC50; assay type: functional; procedure, shortened: as §2
S1 [12] = experiment: Effect on topotecan-induced cytotoxicity against human S1 cells assessed as fold change in topotecan IC50 at 0.5 uM after 72 hrs by MTT assay relative to topotecan IC50; assay type: functional; procedure, shortened: as §2
[13] = target: T1, Broad substrate specificity ATP-binding cassette transporter ABCG2; experiment: Reversal of ABCG2 (unknown origin)-mediated multidrug resistance in human S1-M1-80 cells assessed as fold-change in mitoxantrone IC50 at 3 uM after 72 hrs by MTT assay relative to mitoxantrone IC50; assay type: cell-based; settings: s1-m1-80, 72 h
Procedure, shortened: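 MTT readout in S1-M1-80 colon cancer cells (mitoxantrone-selected, held in 80 μM mitoxantrone, then drug-free 7 days before assay). Cells were seeded at 5000/well for 24 h, then given increasing mitoxantrone or topotecan with DMSO or non-toxic modulator for 72 h at 37 °C. IC50 came from fitted dose-response curves (at least three independent experiments). Fold-reversal = IC50 without modulator ÷ IC50 with modulator.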

HEK293 = experiment: Effect on topotecan-induced cytotoxicity against HEK293 cells assessed as fold change in topotecan IC50 at 0.5 uM after 72 hrs by CCK8 assay relative to topotecan IC50; assay type: cell-based; settings: human, hek293, 72 h
Procedure, shortened: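 Reversal assay in parental pcDNA-HEK293 and transfected HEK293 lines (ABCB1 for colchicine, ABCC1 for etoposide, ABCG2 for mitoxantrone/topotecan). Substrate drug series was given with or without nontoxic modulator (0.5, 1.0, 2.0 or 3.0 μM) for 72 h, with a CCK-8 read-out. Fold-reversal is substrate IC50 without modulator divided by IC50 with modulator. Three independent experiments.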

[14] = target: T2, ATP-dependent translocase ABCB1 (Homo sapiens, UniProt P08183); experiment: Reversal of human ABCB1-mediated multidrug resistance in HEK293/MDR19 cells assessed as fold change in colchicine IC50 at 1 uM after 72 hrs by CCK8 relative to colchicine IC50; assay type: cell-based
T2 sequence (P08183 whole entry): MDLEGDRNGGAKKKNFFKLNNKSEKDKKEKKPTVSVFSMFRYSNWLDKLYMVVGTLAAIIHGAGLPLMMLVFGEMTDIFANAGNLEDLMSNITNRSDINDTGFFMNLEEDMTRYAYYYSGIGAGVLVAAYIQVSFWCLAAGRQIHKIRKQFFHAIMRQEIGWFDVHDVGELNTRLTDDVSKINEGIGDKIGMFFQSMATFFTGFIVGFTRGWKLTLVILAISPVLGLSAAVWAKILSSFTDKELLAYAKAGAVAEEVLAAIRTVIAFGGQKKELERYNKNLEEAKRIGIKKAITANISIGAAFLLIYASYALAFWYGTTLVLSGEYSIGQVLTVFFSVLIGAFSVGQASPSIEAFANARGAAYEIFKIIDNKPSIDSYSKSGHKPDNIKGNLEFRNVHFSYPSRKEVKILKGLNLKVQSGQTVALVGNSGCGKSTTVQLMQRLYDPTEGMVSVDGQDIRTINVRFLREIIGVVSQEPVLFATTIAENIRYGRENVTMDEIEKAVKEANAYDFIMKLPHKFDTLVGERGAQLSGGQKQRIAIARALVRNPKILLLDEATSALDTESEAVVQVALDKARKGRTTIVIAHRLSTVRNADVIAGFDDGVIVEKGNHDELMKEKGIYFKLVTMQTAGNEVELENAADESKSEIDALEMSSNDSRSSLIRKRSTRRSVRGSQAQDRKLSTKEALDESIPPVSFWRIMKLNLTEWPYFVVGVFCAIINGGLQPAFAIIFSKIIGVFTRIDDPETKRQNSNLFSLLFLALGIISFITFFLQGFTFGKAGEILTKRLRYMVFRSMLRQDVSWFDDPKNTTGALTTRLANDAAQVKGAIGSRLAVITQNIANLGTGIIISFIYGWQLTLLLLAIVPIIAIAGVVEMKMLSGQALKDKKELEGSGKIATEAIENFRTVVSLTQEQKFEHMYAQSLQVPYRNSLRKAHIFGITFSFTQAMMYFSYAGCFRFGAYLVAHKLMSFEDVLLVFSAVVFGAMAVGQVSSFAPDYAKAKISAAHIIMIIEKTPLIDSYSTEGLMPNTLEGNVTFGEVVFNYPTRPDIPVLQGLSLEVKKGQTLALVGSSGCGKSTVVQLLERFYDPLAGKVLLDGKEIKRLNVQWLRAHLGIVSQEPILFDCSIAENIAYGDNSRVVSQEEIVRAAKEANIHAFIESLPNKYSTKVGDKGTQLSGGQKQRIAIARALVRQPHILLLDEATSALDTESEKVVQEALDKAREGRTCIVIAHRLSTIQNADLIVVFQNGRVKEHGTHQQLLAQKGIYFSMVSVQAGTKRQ
Procedure, shortened: (§3)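 Cells were seeded at 5000/well for 24 h, then given colchicine, etoposide, mitoxantrone or topotecan ± non-toxic modulator (0.5–3.0 μM) for 72 h, with DMSO up to 0.5%. IC50 came from fitted curves (mean ± SD, three experiments). Fold-reversal = IC50 without modulator ÷ IC50 with modulator.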

[15] = target: T2, ATP-dependent translocase ABCB1; experiment: Reversal of human ABCB1-mediated multidrug resistance in HEK293/MDR19 cells assessed as fold change in colchicine IC50 at 0.5 uM after 72 hrs by CCK8 relative to colchicine IC50; assay type: cell-based; procedure, shortened: as §3

## C=CC(C)(C)c1cc(/C=C/C(=O)c2ccc(O)cc2)c(OC)cc1O [LICOAGROCHACONE A]
S1-M1-80 [1]
  Activity: 0.2%
S1-M1-80 [2]
  Activity: 2.5%
[3]
  inhibition (INH): Dose-dependent effect
[4]
  inhibition (INH): Dose-dependent effect
NCI-H460 [5]
  Activity: inactive
[6]
  Activity: Active
[7]
  fold change (FC): 8.9
NCI-H460 [8]
  fold change (FC): 1.7
NCI-H460 [9]
  fold change (FC): 1.5
NCI-H460 [10]
  fold change (FC): 1.1
S1 [11]
  fold change (FC): 0.8
S1 [12]
  fold change (FC): 0.9
[13]
  fold change (FC): 48.1
HEK293
  fold change (FC): 0.9
[14]
  fold change (FC): 0.8
[15]
  fold change (FC): 1
